# Test results: ChEMBL document CHEMBL3352444, “Bioactive spirobisnaphthalenes from the endophytic fungus Berkleasmium sp” (J Nat Prod, 2014)
# Experiments:
# [1] = system: Agrobacterium tumefaciens; assay: Antibacterial activity against Agrobacterium tumefaciens No.8 ATCC 11158 by modified broth dilution method; type: functional
# Outline: (§1)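 MIC read in 96-well plates by a modified broth dilution test; streptomycin sulfate as positive control.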
# Pseudomonas = assay: Antibacterial activity against Pseudomonas lachrymans ATCC 11921 by modified broth dilution method; type: functional; outline: as §1
# [2] = Cytotoxicity against human Bel7402 cells by MTT assay; settings: Bel-7402
# A549 = assay: Cytotoxicity against human A549 cells by MTT assay; type: functional, cell-based
# Xanthomonas vesicatoria = assay: Antibacterial activity against Xanthomonas vesicatoria ATCC 11633 by modified broth dilution method; type: functional; outline: as §1
# [3] = Cytotoxicity against human BGC823 cells by MTT assay; settings: BGC-823
# Ralstonia solanacearum = assay: Antibacterial activity against Ralstonia solanacearum ATCC 11696 by modified broth dilution method; type: functional
# A2780 = assay: Cytotoxicity against human A2780 cells by MTT assay
# Bacillus subtilis = assay: Antibacterial activity against Bacillus subtilis ATCC 11562 by modified broth dilution method; type: functional; outline: as §1
# [4] = Cytotoxicity against human HCT8 cells by MTT assay; settings: HCT-8
# Pyricularia oryzae = assay: Antifungal activity against Magnaporthe oryzae assessed as inhibition of spore germination incubated for 8 hrs; type: functional, organism-based
# [5] = system: Staphylococcus haemolyticus; assay: Antibacterial activity against Staphylococcus haemolyticus ATCC 29970 by modified broth dilution method; type: functional; outline: as §1
SMILES,MIC [1],MIC (Pseudomonas),IC50 [2],IC50 (A549),MIC (Xanthomonas vesicatoria),IC50 [3],MIC (Ralstonia solanacearum),IC50 (A2780),MIC (Bacillus subtilis),IC50 [4],IC50 (Pyricularia oryzae),MIC [5]
O=C1CC[C@@H](O)[C@@]23O[C@@]12C1(Oc2cccc4cccc(c24)O1)[C@H](O)[C@@H](O)[C@@H]3O,> 250 µg/mL,> 250 µg/mL,> 10 µM,> 10 µM,> 250 µg/mL,> 10 µM,> 250 µg/mL,> 10 µM,> 250 µg/mL,> 10 µM,> 200 µg/mL,> 250 µg/mL
O=C1C[C@H](O)[C@H](O)C2=C[C@H](O)[C@@H](O)C3(Oc4cccc5cccc(c45)O3)[C@]12O,> 250 µg/mL,> 250 µg/mL,> 10 µM,> 10 µM,> 250 µg/mL,> 10 µM,> 250 µg/mL,> 10 µM,> 250 µg/mL,> 10 µM,> 200 µg/mL,> 250 µg/mL
COC(=O)Nc1nc2ccccc2[nH]1 [CARBENDAZIM],,,,,,,,,,,6.3 µg/mL,
CN[C@@H]1[C@H](O[C@H]2[C@H](O[C@H]3[C@H](O)[C@@H](O)[C@H](N=C(N)N)[C@@H](O)[C@@H]3N=C(N)N)O[C@@H](C)[C@]2(O)C=O)O[C@@H](CO)[C@H](O)[C@H]1O.CN[C@@H]1[C@H](O[C@H]2[C@H](O[C@H]3[C@H](O)[C@@H](O)[C@H](N=C(N)N)[C@@H](O)[C@@H]3N=C(N)N)O[C@@H](C)[C@]2(O)C=O)O[C@@H](CO)[C@H](O)[C@H]1O.O=S(=O)(O)O.O=S(=O)(O)O.O=S(=O)(O)O [STREPTOMYCIN SULFATE],5 µg/mL,7.5 µg/mL,,,10 µg/mL,,5 µg/mL,,5 µg/mL,,,5 µg/mL
Oc1cccc2c1[C@@H](O)[C@H]1O[C@H]1C21Oc2cccc3cccc(c23)O1,37.5 µg/mL,37.5 µg/mL,> 10 µM,> 10 µM,37.5 µg/mL,> 10 µM,37.5 µg/mL,> 10 µM,25 µg/mL,> 10 µM,32.3 µg/mL,25 µg/mL
O[C@@H]1[C@@H](O)C2(Oc3cccc4cccc(c34)O2)[C@@]23O[C@@]2([C@@H](O)C=C[C@H]3O)[C@H]1O,> 250 µg/mL,> 250 µg/mL,> 10 µM,> 10 µM,> 250 µg/mL,> 10 µM,> 250 µg/mL,> 10 µM,> 250 µg/mL,> 10 µM,> 200 µg/mL,> 250 µg/mL
O=C1C(Cl)=CC2(Oc3cccc4cccc(c34)O2)[C@]23O[C@]12[C@H](O)CCC3=O,25 µg/mL,25 µg/mL,2.5 µM,1.6 µM,25 µg/mL,2.6 µM,25 µg/mL,1.3 µM,50 µg/mL,4.2 µM,9.1 µg/mL,25 µg/mL
O=C1C[C@@H](O)C2(Oc3cccc4cccc(c34)O2)c2c(O)ccc(O)c21,37.5 µg/mL,37.5 µg/mL,> 10 µM,> 10 µM,50 µg/mL,> 10 µM,37.5 µg/mL,> 10 µM,37.5 µg/mL,> 10 µM,64.8 µg/mL,50 µg/mL
O[C@@H]1CC[C@H](O)[C@@]23O[C@@]12C1(Oc2cccc4cccc(c24)O1)[C@@H]1O[C@@H]1[C@@H]3O,> 250 µg/mL,> 250 µg/mL,> 10 µM,> 10 µM,> 250 µg/mL,> 10 µM,> 250 µg/mL,> 10 µM,> 250 µg/mL,> 10 µM,> 200 µg/mL,> 250 µg/mL
O=C1CCC2(Oc3cccc4cccc(c34)O2)c2c(O)ccc(O)c21 [PALMARUMYCIN CP17],> 250 µg/mL,> 250 µg/mL,> 10 µM,> 10 µM,> 250 µg/mL,> 10 µM,> 250 µg/mL,> 10 µM,> 250 µg/mL,> 10 µM,> 200 µg/mL,> 250 µg/mL
